Screens deposited in PubChem BioAssay by several laboratories.
Shown are actives, neighbours in structure and some others; about 4% of the full set was active somewhere.
Granule exo inh = blocks lytic granule exocytosis; TALL-104 LAMP-1 surface exposure, flow cytometry; cells stimulated with thapsigargin and PMA; inhibition, % at 10 µM; 360,000 tested, 0.66% active;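 active = inhibition above about 55%, limit read from the data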
ABHD5-PLIN5 inh = inhibitors of human ABHD5-perilipin-5 interaction; inhibition, % at 4 µM; 360,000 tested, 0.78% active; Q00G26+Q8WTS1; Split G. princeps luciferase complementation, luminescence, 4 h; AID 602281;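 active = inhibition above the mean inhibition across every tested compound plus 3 SD, cut at about 22% in these data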;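 also: 0% = DMSO only wells and the 100% control is not disclosed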
CHOP UPR activ = apoptotic UPR (CHOP) activation; CHO-CHOP luciferase reporter, luminescence; percent of tunicamycin response over DMSO baseline; 330,000 tested, 0.34% active; activation, % at 10 µM;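 active = at 10 µM dose, activation of 40% or more, normalized to positive control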;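 also: 100% = tunicamycin at 10 µg/mL and 0% = DMSO alone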
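System: CHO CHOP reporter cells. Amount: 500 cells per well. Buffer or medium: F12 medium, 10% FBS. Compound dosing: one dose, 10 µM in 0.5% DMSO. Incubation: 6 h compound exposure at 37 °C after overnight seeding. Technique: Steady-Glo luciferase luminescence. Benchmarks: tunicamycin and DMSO controls.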
Mdm2-MdmX inh = human Mdm2/MdmX binding inhibition; inhibition, % at 8 µM; 330,000 tested, 3% active; SaOS-2 split-luciferase Mdm2/MdmX complementation, luminescence; AID 485346;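 active = inhibition of at least 50% at 8 µM in the primary screen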
Target sequence (O15151 whole entry, looked up): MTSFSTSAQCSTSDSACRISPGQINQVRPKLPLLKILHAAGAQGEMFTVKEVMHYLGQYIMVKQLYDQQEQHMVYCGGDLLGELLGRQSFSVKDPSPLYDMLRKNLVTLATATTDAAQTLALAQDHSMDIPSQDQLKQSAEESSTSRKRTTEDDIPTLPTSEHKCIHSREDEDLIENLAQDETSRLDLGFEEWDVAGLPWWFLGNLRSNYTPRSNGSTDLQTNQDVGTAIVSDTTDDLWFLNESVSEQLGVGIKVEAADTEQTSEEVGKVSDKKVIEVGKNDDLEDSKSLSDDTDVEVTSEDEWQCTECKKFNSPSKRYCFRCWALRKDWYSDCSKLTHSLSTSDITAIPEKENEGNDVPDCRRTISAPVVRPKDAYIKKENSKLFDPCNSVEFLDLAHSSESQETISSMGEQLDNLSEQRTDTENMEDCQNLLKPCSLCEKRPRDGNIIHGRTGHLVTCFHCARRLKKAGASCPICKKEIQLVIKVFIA
Target sequence (Q00987 whole entry, looked up): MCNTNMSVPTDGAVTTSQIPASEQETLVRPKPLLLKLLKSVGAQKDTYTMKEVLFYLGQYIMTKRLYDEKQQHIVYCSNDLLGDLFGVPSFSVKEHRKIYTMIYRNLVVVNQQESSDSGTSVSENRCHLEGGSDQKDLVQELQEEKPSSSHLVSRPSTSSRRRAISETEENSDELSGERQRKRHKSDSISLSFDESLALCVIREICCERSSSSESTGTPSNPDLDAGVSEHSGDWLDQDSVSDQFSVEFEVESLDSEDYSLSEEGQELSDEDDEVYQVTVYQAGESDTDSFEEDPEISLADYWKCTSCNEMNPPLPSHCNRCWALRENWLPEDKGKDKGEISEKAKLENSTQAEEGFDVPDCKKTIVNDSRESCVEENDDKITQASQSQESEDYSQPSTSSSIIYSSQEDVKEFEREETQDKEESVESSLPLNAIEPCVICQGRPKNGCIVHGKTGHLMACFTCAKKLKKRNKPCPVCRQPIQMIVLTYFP
UPR XBP1 act = activators of adaptive arm of unfolded protein response (XBP1) | CHO-XBP1 luciferase reporter, IRE1-XBP1 UPR activation, luminescence; percent of tunicamycin response, DMSO as zero | activation, % at 20 µM | 330,000 tested, 0.33% active | AID 463104;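 active = versus positive control, 20 µM dose yields 30% or more activation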;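 also: 100% = tunicamycin at 10 µg/mL and 0% = DMSO only wells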
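Material: CHO cell line with stable XBP1 luciferase reporter; schedule: 16-18 h cell attachment at 37 °C, then 6 h compound exposure; signal: glow luminescence from Steady-Glo reagent; medium: serum-containing F12 medium, 10% FBS; benchmarks: tunicamycin 10 µg/mL and vehicle-only wells; read-out: percent activation relative to tunicamycin reference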
CHOP UPR conf = apoptotic UPR (CHOP) activation, confirmed | 1,000 tested, 64% active | CHO-CHOP cells, CHOP-luciferase reporter luminescence; percent of tunicamycin response, DMSO as zero | activation, % at 10 µM | shares compounds with CHOP UPR activ; in the data active = activation above about 33%;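 also: 0% = DMSO wells and 100% = tunicamycin 10 µg/mL wells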
UPR XBP1 confirm = confirmation of adaptive unfolded protein response (XBP1) activators; shares compounds with UPR XBP1 act; CHO-XBP1 IRE1-XBP1 luciferase reporter, luminescence; activation, % at 20 µM; 1,000 tested, 63% active; AID 485299;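 active = reporter signal at least 30% of the positive control's activation in two or more of four replicate wells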;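 also: plate controls were DMSO negative control for no effect and tunicamycin 10 µg/mL positive control for full effect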
Mdm2 MdmX conf = confirmation of human Mdm2/MdmX interaction inhibitors. Mdm2-MdmX binding, luminescent assay. shares compounds with Mdm2-MdmX inh. AID 489028. 10,000 tested, 55% active. inhibition, % at 8 µM; in the data active = inhibition above about 40%
Full FLuc ctr = full-length luciferase inhibition in Mdm2/MdmX counter-screen | shares compounds with Mdm2-MdmX inh | SaOS-2 full-length luciferase counterscreen, luminescence | inhibition, % at 8 µM | 6,200 tested, 77% active;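 active = mean inhibition at 8 µM reaching about 37%, which flags the compound as non-specific, limit read from the data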;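 also: p53-null SaOS-2 cells with luciferase driven by a doxycycline-inducible promoter; compound on cells about two nights before reading with doxycycline added after day one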
ABHD5-PLIN5 conf = ABHD5-PLIN5 interaction inhibition, confirmed | shares compounds with ABHD5-PLIN5 inh | biochemical ABHD5-PLIN5 interaction, luminescence | inhibition, % at 4 µM | 2,200 tested, 67% active; in the data active = inhibition above about 23%;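 also: 0% = DMSO vehicle wells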
HNF4 counter = counter-screen for ABHD5-PLIN5 inhibitors: HNF4 split-luciferase; shares compounds with ABHD5-PLIN5 inh; HNF4 dimerization, luminescence, biochemical; inhibition, % at 4 µM; 2,200 tested, 77% active;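 active = mean inhibition across replicate wells exceeding the computed hit threshold, cut at about 13% in these data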;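 also: light from luciferase halves that rejoin when HNF4 fusion proteins dimerize; 0% = DMSO only wells and the 100% control is not given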
Active calls of the source: *; . = no result shown; ! = a repeat was not active.

SMILES	Granule exo inh	ABHD5-PLIN5 inh	CHOP UPR activ	Mdm2-MdmX inh	UPR XBP1 act	Mdm2 MdmX conf	others
Cc1ccc(-n2c(O)c(/C=N/c3ncc(Br)cc3Br)c(=O)[nH]c2=O)cc1	0	17	3	3	31*	.	UPR XBP1 confirm=52*
Cn1ccc(NC(=O)CCl)n1	-3	-1	0	16	1	.
CCN(CC)c1ccc(N=Cc2c(O)n(Cc3ccccc3)c(=O)[nH]c2=O)cc1	1	-6	8	14	31*	.	UPR XBP1 confirm=35*!
O=C(C1CCC(=O)N1Cc1ccccc1Cl)N1CCC2(CC1)OCCO2 (stereo not given)	4	-1	-2	-26	-2	.
C[C@@H]1C[C@H]2OC(=O)C3(CO3)[C@H]2[C@H](O)[C@]2(C)C(=O)C3OC3[C@@H]12 (stereo not given in full)	.	.	37	51*	-4	36	Full FLuc ctr=21
COc1cc(C)c(CN2CC=C(c3ccc(F)cc3)CC2)cc1C	1	-3	-1	35	-3	.
COC(=O)C1=C(c2ccc(F)cc2OCc2ccccc2)C[C@@H]2CC[C@H]1N2C(=O)NCCOc1ccccc1Cl	-15	7	4	57*	7	29
COc1ccc(C=C2C(=O)N(C)C(=O)N(C)C2=O)cc1COc1ccc(NC(C)=O)cc1	-2	2	-4	2	1	.
COC(=O)C1=C(c2ccc(F)cc2OCc2ccccc2)C[C@@H]2CC[C@H]1N2C(=O)NCCOc1ccccc1	7	4	3	37	0	.
COC(=O)C1=C(c2ccc(-c3ccccc3)c(F)c2)C[C@@H]2CC[C@H]1N2C(=O)NC1CCCCC1	-4	-2	3	69*	-2	41*	Full FLuc ctr=64*
Cc1cc(C)cc(N2C(=O)NC(=O)/C(=C\c3cccn3-c3ccccc3)C2=O)c1	26	25*	189*	18	-4	.	CHOP UPR conf=333*;ABHD5-PLIN5 conf=58*;HNF4 counter=70*
OC(CN1CCOCC1)c1csc2ccccc12 (stereo not given)	-1	2	-1	9	0	.
N/C(=N\[N+](=O)[O-])NCCCC(NC(=O)CNC(=O)c1ccccc1)C(=O)O (stereo not given)	2	-2	-1	10	1	.
COc1ccc2c3c1OC1C(=O)CC[C@@]4(O)[C@@H](C2)N(CC2CC2)CC[C@]314 (stereo not given in full)	2	4	1	8	-1	.
Cc1cc(C)n(-c2ccc(NN=C(C#N)C#N)cc2)n1	14	44*	5	62*	0	58*	Full FLuc ctr=57*;ABHD5-PLIN5 conf=49*;HNF4 counter=43*
CCOc1ccc(-c2cc(C)[n+](CCc3ccc(OC)c(OC)c3)c(-c3ccc(OCC)cc3)c2)cc1	57*	24*	13	81*	14	61*	Full FLuc ctr=36;ABHD5-PLIN5 conf=7;HNF4 counter=10
COc1ccc2nc(NC(=O)CCc3nc(C4=CCN(C)CC4)no3)sc2c1	3	4	-2	35	-3	.
CC(C)C[C@@H]1COc2cc(N3CCN(C)CC3)ccc2S(=O)(=O)N1	-3	-10	.	.	.	.
CCc1ccc(N2C(=O)NC(=O)/C(=C/c3cccn3CCOc3ccc(C)cc3)C2=O)cc1	-2	-1	9	14	8	.
O=C(NCC1=C(c2ccc3ccccc3c2)C[C@@H]2CC[C@H]1N2Cc1ccco1)c1nccs1	1	-2	.	.	.	.
Cc1ccc(N2C(=O)NC(=O)/C(=C\c3ccsc3)C2=O)cc1C	.	.	-1	21	-1	.
COc1cc2nc(CN3CC=C(c4ccccc4)CC3)[nH]c(=O)c2cc1OC	1	6	-2	79*	-2	68*	Full FLuc ctr=113*
O=[N+]([O-])c1ccc(-[n+]2c(-c3ccccc3)cc(-c3ccccc3)cc2-c2ccccc2)cc1	-2	7	1	15	-3	.
O=C(CCl)Nc1nccs1	-3	3	5	20	1	.
Nc1ncnc2c1ccn2[C@@H]1O[C@H](CO)[C@@H](O)[C@H]1O	-3	3	-4	100*	-6	100*	Full FLuc ctr=50*
SMILES	Granule exo inh	ABHD5-PLIN5 inh	CHOP UPR activ	Mdm2-MdmX inh	UPR XBP1 act	Mdm2 MdmX conf	others
O=c1[nH]c(=O)n(-c2ccccc2)c(O)c1/C=C/C=Nc1ccccc1	-5	5	0	17	-2	.
CCCCn1c(NC(=O)c2ccco2)c(C(=O)OCC)c2nc3ccccc3nc21	-3	31*	47*	14	40*	.	CHOP UPR conf=1;UPR XBP1 confirm=-1;ABHD5-PLIN5 conf=41*;HNF4 counter=62*
O=C(C1CCN(c2nc3ccc(Br)cc3s2)CC1)N1CCC2(CC1)OCCO2	2	-6	1	4	-4	.
COCC(=O)N1Cc2ccccc2-n2nncc2C1	-1	-6	.	.	.	.
COc1cc(/C=C/[N+](=O)[O-])ccc1O	19	70*	189*	34	-3	.	CHOP UPR conf=54*;ABHD5-PLIN5 conf=86*;HNF4 counter=93*
COc1ccccc1-n1c(/C=C/c2ccccn2)nc2ccccc2c1=O	-13	12	0	47	-5	.
C[C@@H]1O[C@@H](O[C@H]2C[C@@H](O)[C@]3(CO)[C@H]4[C@H](O)C[C@]5(C)[C@@H](C6COC(=O)C6)CC[C@]5(O)[C@@H]4CC[C@]3(O)C2)[C@H](O)[C@H](O)[C@H]1O (stereo not given in full)	4	-2	0	58*	-2	67*	Full FLuc ctr=27
CCC(=C(c1ccccc1)c1ccc(OCCN(C)C)cc1)c1ccccc1	2	-4	.	.	.	.
CCN(CC)c1ccc(/C=C/[N+](=O)[O-])cc1	71*	54*	14	39	112*	.	UPR XBP1 confirm=76*;ABHD5-PLIN5 conf=96*;HNF4 counter=96*
Brc1ccc2c(c1)C(OC1CN3CCC1CC3)c1ccccc1CS2 (stereo not given)	21	29*	4	80*	5	67*	Full FLuc ctr=34;ABHD5-PLIN5 conf=11;HNF4 counter=12*
C=C1C2[C@H](OC(C)=O)[C@@H]3CC(=O)[C@]4(C)OC[C@@]3(C)[C@@]4(O)[C@@H](OC(C)=O)[C@H](OC(C)=O)[C@@]2(COC(=O)c2ccccc2)[C@@H](OC(C)=O)C[C@@H]1O (stereo not given in full)	-2	-2	0	11	-4	.
CC/C(=C(\c1ccccc1)c1ccc(OCCN(C)C)cc1)c1ccccc1	15	38*!	3	58*	-1	22	ABHD5-PLIN5 conf=72*;HNF4 counter=26*
